# About 60 (0.1%) of roughly 60,000 compounds were called active.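 Rule for the calls: active = activation above the screen-wide mean plus 3 SD (cut at about 4.5% in these data, passing the limit was not always enough); inactive = the rest, inconclusive results apart.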 Only a selection was taken, and actives are over-represented in it overall.
# Target: Sphingosine 1-phosphate receptor 3 (Homo sapiens) (UniProt Q99500)
# Experiment: activators of S1P3 receptor signaling – cell-based, primary and confirmation, NFAT-BLA reporter, primary screen (AID 373)
# Procedure, shortened: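 Assay system: CHO cells stably expressing human S1P3, Gα16 and NFAT-β-lactamase reporter. Timing: overnight plating, 4 h compound 37 °C, 2 h substrate RT. Signal: β-lactamase FRET emission ratio 460/535 nm. Measure: percent activation versus median 1 µM S1P response, basal-subtracted, per plate. Repeats: primary screen single test, confirmation screen in triplicate.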
# [1] = S1P3 NFAT-BLA reporter cells, agonism, FRET ratio, at 4.5 µM, stronger effect = higher value, relative to 1 µM S1P, basal subtracted
# [2] = S1P3 NFAT-BLA reporter cells, agonism, FRET ratio; at 4.5 µM; stronger effect = higher value; relative to 1 µM S1P, basal subtracted
# [3] = S1P3 NFAT-BLA reporter cells, agonism, FRET ratio; measured here: confirmation screen, triplicate average; at 4.5 µM; stronger effect = higher value; relative to 1 µM S1P, basal subtracted
# Chain of Sphingosine 1-phosphate receptor 3 (Homo sapiens) (Q99500 whole entry, looked up): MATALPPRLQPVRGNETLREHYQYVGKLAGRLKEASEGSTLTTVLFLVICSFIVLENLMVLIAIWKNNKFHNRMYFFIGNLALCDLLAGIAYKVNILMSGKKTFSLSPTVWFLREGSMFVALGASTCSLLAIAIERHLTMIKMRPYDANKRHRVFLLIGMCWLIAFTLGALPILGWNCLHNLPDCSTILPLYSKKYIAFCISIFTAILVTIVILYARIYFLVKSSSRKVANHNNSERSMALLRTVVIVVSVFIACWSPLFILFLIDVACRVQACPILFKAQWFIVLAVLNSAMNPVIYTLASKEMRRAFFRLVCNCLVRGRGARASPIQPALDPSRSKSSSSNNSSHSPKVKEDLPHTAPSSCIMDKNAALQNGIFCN
compound,measurement,setting,value
CCCc1[nH]nc2c1C(c1ccc(OC)c(Cn3nc(C)c(Br)c3C)c1)C(C#N)=C(N)O2 (centres undefined),activation,[1],-0.7% (inactive)
O=C(CN1CCOc2ccccc21)N1CCC(Cc2ccccc2)CC1,activation,[1],-0.9% (inactive)
Cc1cc(=O)[nH]c(SCC(N)=O)c1C#N,activation,[1],-1% (inactive)
CCc1nc2ccccc2n(CCOCCOCCn2c(=O)c(CC)nc3ccccc32)c1=O,activation,[1],1.3% (inactive)
O=C(CC1OC(=O)c2ccccc21)NC1CCCCC1 (centres undefined),activation,[1],-0.8% (inactive)
O=C(O)CCN1C(=O)CC2(CCCCC2)C1=O,activation,[1],-0.4% (inactive)
CCn1cc(NC(=O)Nc2ccc(OC)c(OC)c2)c(C(N)=O)n1,activation,[1],-0.9% (inactive)
C=CCn1c(=O)c2ccccc2n2c(SCC(=O)N3CCCc4ccccc43)nnc12,activation,[1],-2.3% (inactive)
OC(COc1ccc2ccccc2c1)CN1CCOCC1 (centres undefined),activation,[1],0.6% (inactive)
Cc1ccc2nc(-c3ccccc3)cc(C(=O)O)c2c1,activation,[1],0.7% (inactive)
Cc1cccc(NC(=O)C2CCCN2S(=O)(=O)c2ccc(F)cc2)c1C (centres undefined),activation,[1],-1.1% (inactive)
Cc1nc(Nc2ccc3c(c2)OCCO3)c2nnn(Cc3ccccc3Cl)c2n1,activation,[1],-1.2% (inactive)
COc1ccccc1N=C1SC(C)CN1C(=O)C1CCC1 (centres undefined),activation,[1],0.5% (inactive)
O=S(=O)(NCc1ccccn1)c1ccc(F)cc1,activation,[1],-1.2% (inactive)
COCCn1c(C)cc(C(=O)CSc2ncnc3sc4c(c23)CCC4)c1C,activation,[1],-1% (inactive)
Cc1cc(C)n(-c2nc(SCC(=O)N3CCCC3)c3c4c(sc3n2)CCCC4)n1,activation,[1],0% (inactive)
COCCNc1nc(-n2nc(C)cc2C)nc2sc3c(c12)CCCC3,activation,[2],18.4% (active)
same,activation,[3],25.3%
CC1=CC(C)(C)N(C(=O)CSc2nccn2C)c2cc(C)ccc21,activation,[1],0.7% (inactive)
O=C(CCSCCc1ccccn1)Nc1nccs1,activation,[1],-0.7% (inactive)
COc1ccc(-c2nnc(SCC(=O)NC3CCCCC3)o2)cc1OC,activation,[1],-0.8% (inactive)
CCOC(=O)Cn1c(=O)oc2cc(S(=O)(=O)N(C)Cc3ccco3)ccc21,activation,[1],0.3% (inactive)
O=C(CN1C(=O)C2C3C=CC(C3)C2C1=O)NCCc1ccccc1Cl (centres undefined),activation,[1],0.1% (inactive)
CCOC(=O)C(C)Oc1cccc2c(=O)n(CC(=O)N3CCc4ccccc43)ccc12 (centres undefined),activation,[1],-1.6% (inactive)
Cc1cc(Nc2cccc(C)c2C)n2ncnc2n1,activation,[1],-1.3% (inactive)
COCCOC(=O)C1=C(C)NC(=O)NC1c1ccc(Cl)cc1 (centres undefined),activation,[1],-2.2% (inactive)
O=C(Cn1cnc2c(nnn2-c2ccccc2)c1=O)N1CCC(Cc2ccccc2)CC1,activation,[1],-1.2% (inactive)
COC(=O)c1ccc(OC(=O)c2nn(C)cc2Cl)c(OC)c1,activation,[1],-1% (inactive)
COc1ccc(-c2nnc(SC(=O)N3c4ccccc4Sc4ccccc43)o2)cc1,activation,[1],-1.5% (inactive)
CC1(C)CCCC2=C1CC1C(=O)N(c3ccccc3)C(=O)C1C2 (centres undefined),activation,[1],-0.8% (inactive)
C=CCNC(=O)CCCOc1cccc(C)c1,activation,[1],0.2% (inactive)
O=C(CCOc1ccccc1)NCc1ccccc1,activation,[1],0.1% (inactive)
O=C(CCC(=O)OCC(F)(F)C(F)F)NCc1ccccc1,activation,[1],-0.2% (inactive)
COc1c(Br)cc2c(C)c(C(=O)N3CCOCC3)oc2c1Br,activation,[1],1.5% (inactive)
CCCN(CCC)C(=O)C1c2ccccc2Oc2ccccc21,activation,[1],-1.3% (inactive)
COc1ccccc1CNC(=O)CCCNS(=O)(=O)c1cccc2nsnc12,activation,[1],1.2% (inactive)
COCCNC(=O)Cn1cc2c(n1)CCCCC2,activation,[1],-0.2% (inactive)
CC(NC(=O)c1cc(-c2ccccc2)on1)c1ccccc1 (centres undefined),activation,[1],-1.3% (inactive)
O=C(Nc1ccc2c(c1)nc1n2CCCCC1)c1cc(S(=O)(=O)N2CCOCC2)ccc1Cl,activation,[1],-0.4% (inactive)
C=C(C)c1cccc(C(C)(C)NC(=O)N2CCN(c3ncccn3)CC2)c1,activation,[1],-0.9% (inactive)
CC(C)C(=O)Nc1c(C(=O)c2ccc(F)cc2)oc2ccccc12,activation,[1],-0.2% (inactive)
O=C(CN1CCOCC1)N1CCCc2c1c(=O)oc1ccc(OCc3ccccc3)cc21,activation,[1],-1% (inactive)
COCCOC(=O)C1=C(C)N=c2s/c(=C\c3cccs3)c(=O)n2C1c1cccs1 (centres undefined),activation,[1],-2% (inactive)
CC1(C)CC(=O)c2cc(OCC(=O)NCC3CCCO3)ccc2O1 (centres undefined),activation,[1],-0.8% (inactive)
CN(CCc1ccccn1)S(=O)(=O)c1ccc2c3c(cccc13)C(=O)N2,activation,[1],0.3% (inactive)
CC(=O)N1CC2(C)CN(C(C)=O)CC(C)(C1)C2=O,activation,[1],0% (inactive)
Cc1ccc2c(c1)sc1ncc(NC(=O)c3ccccc3)c(=O)n12,activation,[1],-1.1% (inactive)
O=C(NCCc1ccco1)c1nn(Cc2ccccc2)c(=O)c2ccccc12,activation,[1],0.7% (inactive)
Cc1ccnc(N2C(=O)c3ccccc3C2Nc2ccc3c(c2)OCCO3)c1 (centres undefined),activation,[1],0.3% (inactive)
COc1ccc(OC)c(NC(=O)CSc2nc3cccnc3n2C)c1,activation,[1],0.2% (inactive)
COc1ccc(Cn2c(=O)sc3ccccc32)cc1OC,activation,[1],-0.4% (inactive)
O=C(NC(c1ccccc1)c1ccccc1)N1CCN(CCO)CC1,activation,[1],0.8% (inactive)
C=CCn1c(N)c(C(=O)OCC(C)C)c2nc3ccccc3nc21,activation,[1],0.4% (inactive)
C=CCn1c(N)c(S(=O)(=O)c2cccs2)c2nc3ccccc3nc21,activation,[1],-0.5% (inactive)
CC(C)Cn1c(N)c(C(=O)NCc2cccs2)c2nc3ccccc3nc21,activation,[2],8.2% (active)
same,activation,[3],5.4%
CCCOC(=O)CC1C(=O)NCCN1Cc1ccc(F)cc1 (centres undefined),activation,[1],0.3% (inactive)
COc1cc(OC)cc(C(=O)Nc2ncc3c(n2)CC(C)(C)CC3=O)c1,activation,[1],-1.1% (inactive)
CN1CCN(C(=O)c2ccc(NS(=O)(=O)c3ccccc3)cc2)CC1,activation,[1],-0.2% (inactive)
CCOc1cc(C(=O)N2CCc3cc(OC)c(OC)cc3C2)ccc1OC(F)F,activation,[1],-0.2% (inactive)
COc1ccc(S(=O)(=O)N2CCN(C(=O)c3cccs3)CC2)cc1OC,activation,[1],0% (inactive)
Cc1c2cnn(-c3ccccc3)c(=O)c2c(C)n1CCCC(=O)N1CCN(C)CC1,activation,[1],-1.3% (inactive)
COc1ccc(C(=O)OCC(=O)c2ccc(C)c(S(=O)(=O)N3CCOCC3)c2)cc1OC,activation,[1],-1% (inactive)
CC1(C)CC(CCC(=O)Nc2ccccc2Cl)C(=O)O1 (centres undefined),activation,[1],-0.9% (inactive)

# From PubChem BioAssay AID373 (The Scripps Research Institute Molecular Screening Center, 2006)
